Measurements taken from ChEMBL document CHEMBL1250501, “Anti-tubercular agents. Part 5: synthesis and biological evaluation of benzothiadiazine 1,1-dioxide based congeners” (Eur J Med Chem, 2010).
Converted amounts (≈) assume the structure as drawn. The source made the active and inactive calls. The rule behind the calls is not given here.

Legend:
Type in all cases: functional
Bacillus subtilis [1] = experiment: Antibacterial activity against Bacillus subtilis at 50 ug/ml after 18 hrs by cup plate method
Summary of the method: (§1)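 Agar well diffusion on Mueller-Hinton agar. Inoculum was adjusted to a 0.5 McFarland standard (about […] × 10⁸ CFU/mL) and swabbed over the plate three times, rotating about 60° each time, then the rim was swabbed. Compounds in DMSO went into duplicate 6 mm wells. Plates were incubated at 37 °C for 18 h and inhibition zone diameter read to the nearest mm. DMSO negative control; streptomycin and ciprofloxacin positive controls.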

Klebsiella pneumoniae [2] = experiment: Antibacterial activity against Klebsiella pneumoniae at 50 ug/ml after 18 hrs by cup plate method; summary of the method: as §1
Candida albicans [3] = experiment: Antifungal activity against Candida albicans MTCC 227 at 50 ug/ml after 48 hrs by cup plate method
Summary of the method: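 Agar well (cup plate) diffusion on potato dextrose agar 39 g/L. Compounds dissolved in DMSO and loaded into 6 mm wells. Incubated at 28 ± 2 °C for 48 h. Inhibition zone diameter measured to the nearest millimetre, three replicates per treatment. DMSO solvent as negative control, amphotericin B as positive control.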

Pseudomonas aeruginosa [4] = experiment: Antibacterial activity against Pseudomonas aeruginosa at 50 ug/ml after 18 hrs by cup plate method; details: for zone of inhibition at 50 µg/mL: read-out: DIZ; summary of the method: as §1
Staphylococcus aureus [5] = experiment: Antibacterial activity against Staphylococcus aureus at 50 ug/ml after 18 hrs by cup plate method; details: for zone of inhibition at 50 µg/mL: read-out: DIZ; summary of the method: as §1
[6] = tested on: Staphylococcus epidermidis; experiment: Antibacterial activity against Staphylococcus epidermidis at 50 ug/ml after 18 hrs by cup plate method; details: for zone of inhibition at 50 µg/mL: read-out: DIZ; summary of the method: as §1
Escherichia coli [7] = experiment: Antibacterial activity against Escherichia coli at 50 ug/ml after 18 hrs by cup plate method; details: for zone of inhibition at 50 µg/mL: read-out: DIZ; summary of the method: as §1
Klebsiella pneumoniae [8] = experiment: Antibacterial activity against Klebsiella pneumoniae at 100 ug/ml after 18 hrs by cup plate method; summary of the method: as §1
[9] = tested on: Staphylococcus epidermidis; experiment: Antibacterial activity against Staphylococcus epidermidis at 100 ug/ml after 18 hrs by cup plate method; summary of the method: as §1
Pseudomonas aeruginosa [10] = experiment: Antibacterial activity against Pseudomonas aeruginosa at 100 ug/ml after 18 hrs by cup plate method; summary of the method: as §1
[11] = tested on: Mycobacterium tuberculosis; experiment: Antimycobacterial activity against Mycobacterium tuberculosis H37Rv after 3 to 4 weeks by broth microdilution assay
Summary of the method: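 MIC by broth microdilution on compounds active in a single-concentration primary screen. Plates incubated 3–4 weeks at 37 °C in a CO₂ incubator. Wells read visually for absence of growth turbidity.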

Escherichia coli [12] = experiment: Antibacterial activity against Escherichia coli at 100 ug/ml after 18 hrs by cup plate method; summary of the method: as §1
Bacillus subtilis [13] = experiment: Antibacterial activity against Bacillus subtilis at 100 ug/ml after 18 hrs by cup plate method; summary of the method: as §1
Candida albicans [14] = experiment: Antifungal activity against Candida albicans MTCC 227 at 100 ug/ml after 48 hrs by cup plate method; details: MTCC 227, 48 h, read-out: IZ
Summary of the method: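 Agar well (cup plate) diffusion on potato dextrose agar 39 g/L, with compounds dissolved in DMSO. Plates were incubated at 28 ± 2 °C for 48 h and inhibition zones measured to the nearest mm. Three replicates per treatment. Amphotericin B positive control; solvent control included.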

Staphylococcus aureus [15] = experiment: Antibacterial activity against Staphylococcus aureus at 100 ug/ml after 18 hrs by cup plate method; summary of the method: as §1

Structure (SMILES) | inhibition zone (IZ) (Candida albicans [3]) | zone of inhibition at 50 µg/mL (Pseudomonas aeruginosa [4]) | zone of inhibition at 50 µg/mL (Staphylococcus aureus [5]) | zone of inhibition at 50 µg/mL [6] | zone of inhibition at 50 µg/mL (Escherichia coli [7]) | diameter of the inhibition zone (DIZ) (Klebsiella pneumoniae [8]) | diameter of the inhibition zone (DIZ) (Bacillus subtilis [1]) | diameter of the inhibition zone (DIZ) [9] | diameter of the inhibition zone (DIZ) (Pseudomonas aeruginosa [10]) | MIC [11] | diameter of the inhibition zone (DIZ) (Escherichia coli [12]) | diameter of the inhibition zone (DIZ) (Bacillus subtilis [13]) | zone of inhibition at 100 µg/mL (Candida albicans [14]) | diameter of the inhibition zone (DIZ) (Klebsiella pneumoniae [2]) | also measured
CN[C@@H]1[C@H](O[C@H]2[C@H](O[C@H]3[C@H](O)[C@@H](O)[C@H](N=C(N)N)[C@@H](O)[C@@H]3N=C(N)N)O[C@@H](C)[C@]2(O)C=O)O[C@@H](CO)[C@H](O)[C@H]1O [STREPTOMYCIN] | inactive | 29 mm | 22 mm | 18 mm | 21 mm | – | – | – | – | – | – | – | – | – | zone of inhibition at 50 µg/mL (Bacillus subtilis [1]; read-out: DIZ): 17 mm; zone of inhibition at 50 µg/mL (Klebsiella pneumoniae [2]; read-out: DIZ): 22 mm
CCN1C(N2CCN(C(=O)c3ccc([N+](=O)[O-])o3)CC2)=NS(=O)(=O)c2ccccc21 | inactive | – | – | – | – | inactive | inactive | inactive | inactive | > 16 µg/mL | inactive | inactive | 10 mm | inactive | diameter of the inhibition zone (DIZ) (Pseudomonas aeruginosa [4]): inactive; diameter of the inhibition zone (DIZ) (Staphylococcus aureus [5]): inactive; diameter of the inhibition zone (DIZ) [6]: inactive; diameter of the inhibition zone (DIZ) (Staphylococcus aureus [15]): inactive; diameter of the inhibition zone (DIZ) (Escherichia coli [7]): inactive
CN1C(N2CCN(C(=O)c3ccc([N+](=O)[O-])o3)CC2)=NS(=O)(=O)c2ccccc21 | inactive | 10 mm | 17 mm | 10 mm | 9 mm | inactive | inactive | inactive | inactive | 16 µg/mL (≈ 38.1 µM) | inactive | inactive | 12 mm | inactive | zone of inhibition at 100 µg/mL (Staphylococcus aureus [15]; read-out: DIZ): 18 mm
